In ChEMBL document CHEMBL2086239, “Synthesis and biological evaluation of combretastatin-amidobenzothiazole conjugates as potential anticancer agents” (Eur J Med Chem, 2012):
The source made the active and inactive calls. No cut-off for these calls is given here.

Key:
SR = assay: Growth inhibition of human SR cells after 48 hrs by SRB assay; type: functional
Procedure, shortened: (§1)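 NCI 60-cell-line panel, five-dose testing after preliminary screen; sulforhodamine B protein assay in DMEM with 10% FBS, 37 °C, 5% CO2, 100% humidity. Cells seeded and incubated 24 h before compound addition, then exposed 48 h. Absorbance read at 560 nm; growth percentage relative to control wells; GI50 taken as concentration giving 50% growth inhibition.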

NCI/ADR-RES = assay: Growth inhibition of human NCI/ADR-RES cells after 48 hrs by SRB assay; type: functional
Procedure, shortened: (§2)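 NCI 60-cell-line screen: after preliminary screening, tested at five dose concentrations on 59 human tumour lines covering leukemia, lung, colon, CNS, melanoma, ovarian, renal, prostate and breast.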

MDA-MB-435 = assay: Growth inhibition of human MDA-MB-435 cells after 48 hrs by SRB assay; type: functional; conditions: MDA-MB-435, 48 h; procedure, shortened: as §2
BT-549 = assay: Growth inhibition of human BT549 cells after 48 hrs by SRB assay; type: functional; conditions: BT-549, 48 h; procedure, shortened: as §2
IMR-32 = assay: Cytotoxicity against human IMR32 cells after 48 hrs assessed as inhibition of cell growth at 10 uM after 48 hrs by SRB assay relative to control; type: functional; conditions: IMR-32, 48 h, read-out: GI
Procedure, shortened: (§3)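 SRB protein assay in DMEM with 10% FBS at 37 °C, 5% CO2, 100% relative humidity. Cells seeded in 96-well plates, incubated 24 h, then exposed to drug at 10 µM for 48 h and processed per standard protocol. Absorbance read at 560 nm; growth percentage calculated for test wells relative to control wells.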

SK-MEL-28 = assay: Growth inhibition of human SK-MEL-28 cells after 48 hrs by SRB assay; type: functional; procedure, shortened: as §1
SK-MEL-5 = assay: Growth inhibition of human SK-MEL-5 cells after 48 hrs by SRB assay; type: functional; conditions: SK-MEL-5, 48 h; procedure, shortened: as §1
NCI-H322M = assay: Growth inhibition of human NCI-H322M cells after 48 hrs by SRB assay; type: functional; procedure, shortened: as §2
SK-MEL-2 = assay: Growth inhibition of human SK-MEL-2 cells after 48 hrs by SRB assay; type: functional; conditions: SK-MEL-2, 48 h; procedure, shortened: as §1
HCT-15 = assay: Growth inhibition of human HCT15 cells after 48 hrs by SRB assay; type: functional; conditions: HCT-15, 48 h; procedure, shortened: as §2
PC-3 = assay: Growth inhibition of human PC3 cells after 48 hrs by SRB assay; type: functional; conditions: PC-3, 48 h; procedure, shortened: as §2
COLO 205 = assay: Cytotoxicity against human COLO205 cells after 48 hrs assessed as inhibition of cell growth at 10 uM after 48 hrs by SRB assay relative to control; type: functional; conditions: COLO 205, 48 h, read-out: GI; procedure, shortened: as §3
SF-268 = assay: Growth inhibition of human SF268 cells after 48 hrs by SRB assay; type: functional; conditions: SF-268, 48 h; procedure, shortened: as §2
Malme-3M = assay: Growth inhibition of human MALME-3M cells after 48 hrs by SRB assay; type: functional; procedure, shortened: as §2
SF-539 = assay: Growth inhibition of human SF539 cells after 48 hrs by SRB assay; type: functional; conditions: SF-539, 48 h; procedure, shortened: as §1
SW-620 = assay: Growth inhibition of human SW620 cells after 48 hrs by SRB assay; type: functional; procedure, shortened: as §1
RXF 393 = assay: Growth inhibition of human RXF393 cells after 48 hrs by SRB assay; type: functional; conditions: RXF 393, 48 h; procedure, shortened: as §2
OVCAR-3 = assay: Growth inhibition of human OVCAR3 cells after 48 hrs by SRB assay; type: functional; conditions: OVCAR-3, 48 h; procedure, shortened: as §2
KM12 = assay: Growth inhibition of human KM12 cells after 48 hrs by SRB assay; type: functional; conditions: KM12, 48 h; procedure, shortened: as §2
786-0 = assay: Growth inhibition of human 786-0 cells after 48 hrs by SRB assay; type: functional; conditions: 786-0, 48 h; procedure, shortened: as §2
MCF7 [1] = assay: Growth inhibition of human MCF7 cells after 48 hrs by SRB assay; type: functional; conditions: MCF7, 48 h; procedure, shortened: as §2
OVCAR-5 = assay: Growth inhibition of human OVCAR5 cells after 48 hrs by SRB assay; type: functional; procedure, shortened: as §2
THP-1 = assay: Cytotoxicity against human THP1 cells after 48 hrs assessed as inhibition of cell growth at 10 uM after 48 hrs by SRB assay relative to control; type: functional; conditions: THP-1, 48 h, read-out: GI; procedure, shortened: as §3
MCF7 [2] = assay: Cell cycle arrest in human MCF7 cells assessed as accumulation at S phase at 4 uM after 24 hrs by FACS analysis (reference value: 6.79%); type: functional
SK-OV-3 = assay: Growth inhibition of human SKOV3 cells after 48 hrs by SRB assay; type: functional; conditions: SK-OV-3, 48 h; procedure, shortened: as §1
A549 = assay: Growth inhibition of human A549 cells after 48 hrs by SRB assay; type: functional; conditions: A549, 48 h; procedure, shortened: as §2
MCF7 [3] = assay: Cytotoxicity against human MCF7 cells at 4 uM after 24 hrs by MTT assay; type: functional, cell-based
Procedure, shortened: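 MCF-7 cells grown in DMEM with 10% fetal calf serum, penicillin and streptomycin at 37 °C, 5% CO2. Seeded at 10,000 cells/well, incubated overnight, then treated 24 h at 4 µM. Medium replaced with fresh medium plus MTT dye, incubated 2 h at 37 °C. Absorbance read at 570 nm; O.D. taken as viability versus untreated control.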

Q: With `COc1ccc2nc(NC(=O)COc3cc(/C=C\c4cc(OC)c(OC)c(OC)c4)ccc3OC)sc2c1` as the compound, how does the GI50 (SR) read?
A: Its GI50 is 3.69 µM.

Q: And the GI50 (NCI/ADR-RES)?
A: The GI50 was 2.3 µM.

Q: And the GI50 (MDA-MB-435)?
A: Its GI50 is 1.16 µM.

Q: What about the GI50 (BT-549) of the same compound?
A: Its GI50 is 21.2 µM.

Q: What about the inhibition of growth at 10 µM (IMR-32) of the same compound?
A: The inhibition of growth at 10 µM was 73%.

Q: What about the GI50 (SK-MEL-28; SK-MEL-28, 48 h) of the same compound?
A: Its GI50 is 4.41 µM.

Q: What about the GI50 (SK-MEL-5) of the same compound?
A: The GI50 was 2.68 µM.

Q: What about the GI50 (NCI-H322M) of the same compound?
A: Its GI50 is “inactive”.

Q: What about the GI50 (SK-MEL-2) of the same compound?
A: The GI50 was 4.07 µM.

Q: What about the GI50 (HCT-15) of the same compound?
A: The GI50 was 2.89 µM.

Q: What about the GI50 (PC-3) of the same compound?
A: The GI50 was 4.45 µM.

Q: And the inhibition of growth at 10 µM (COLO 205)?
A: The inhibition of growth at 10 µM was 56%.

Q: What about the GI50 (SF-268) of the same compound?
A: The GI50 was 4.31 µM.

Q: And the GI50 (Malme-3M)?
A: Its GI50 is “inactive”.

Q: And the GI50 (SF-539)?
A: The GI50 was 2.84 µM.

Q: What about the GI50 (SW-620; SW-620, 48 h) of the same compound?
A: Its GI50 is 5.1 µM.

Q: And the GI50 (RXF 393)?
A: Its GI50 is 2.5 µM.

Q: And the GI50 (OVCAR-3)?
A: The GI50 was 2.17 µM.

Q: What about the GI50 (KM12) of the same compound?
A: Its GI50 is 3.12 µM.

Q: And the GI50 (786-0)?
A: Its GI50 is 7.52 µM.

Q: And the GI50 (MCF7 [1])?
A: Its GI50 is 2.88 µM.

Q: What about the GI50 (OVCAR-5; OVCAR-5, 48 h) of the same compound?
A: The GI50 was 5.89 µM.

Q: What about the inhibition of growth at 10 µM (THP-1) of the same compound?
A: Its inhibition of growth at 10 µM is 72%.

Q: What about the Activity (MCF7 [2]) of the same compound?
A: Its Activity is 7.12%.

Q: And the GI50 (SK-OV-3)?
A: The GI50 was 4.69 µM.

Q: What about the GI50 (A549) of the same compound?
A: Its GI50 is 5.19 µM.

Q: Which results are given for `COc1ccc(/C=C\c2cc(OC)c(OC)c(OC)c2)cc1OCC(=O)Nc1nc2ccc(F)cc2s1`?
A: GI50 (SR): 2.19 µM; GI50 (NCI/ADR-RES): 2.55 µM; GI50 (MDA-MB-435): 0.33 µM; GI50 (BT-549): 16.7 µM; inhibition of growth at 10 µM (IMR-32): 77%; GI50 (SK-MEL-28): inactive; GI50 (SK-MEL-5): 1.76 µM; GI50 (NCI-H322M): inactive; GI50 (SK-MEL-2): 8.46 µM; GI50 (HCT-15): 8.19 µM; GI50 (PC-3): 6.74 µM; Activity (MCF7 [3]): Active; inhibition of growth at 10 µM (COLO 205): 50%; GI50 (SF-268): 7.23 µM; GI50 (Malme-3M): 5.22 µM; GI50 (SF-539): 4.51 µM; GI50 (SW-620): inactive; GI50 (RXF 393): 6.29 µM; GI50 (OVCAR-3): 9.99 µM; GI50 (KM12): 4.78 µM; GI50 (786-0): 7.12 µM; GI50 (MCF7 [1]): 2.3 µM; GI50 (OVCAR-5): inactive; inhibition of growth at 10 µM (THP-1): 54%; Activity (MCF7 [2]): 13.64%; GI50 (SK-OV-3): 8 µM; GI50 (A549): 5.99 µM

Q: Which results are given for `COc1ccc(/C=C\c2cc(OC)c(OC)c(OC)c2)cc1OCC(=O)Nc1nc2ccc(C(F)(F)F)cc2s1`?
A: GI50 (SR): 3.35 µM; GI50 (NCI/ADR-RES): 2.12 µM; GI50 (MDA-MB-435): 1.84 µM; GI50 (BT-549): 5.23 µM; inhibition of growth at 10 µM (IMR-32): 23%; GI50 (SK-MEL-28; SK-MEL-28, 48 h): 3 µM; GI50 (SK-MEL-5): 2.84 µM; GI50 (NCI-H322M): 5.38 µM; GI50 (SK-MEL-2): 3.98 µM; GI50 (HCT-15): 3.24 µM; GI50 (PC-3): 4.32 µM; inhibition of growth at 10 µM (COLO 205): 25%; GI50 (SF-268): 3.85 µM; GI50 (Malme-3M): inactive; GI50 (SF-539): 2.66 µM; GI50 (SW-620; SW-620, 48 h): 4.65 µM; GI50 (RXF 393): 2.27 µM; GI50 (OVCAR-3): 2.11 µM; GI50 (KM12): 3.14 µM; GI50 (786-0): 6.96 µM; GI50 (MCF7 [1]): 3.16 µM; GI50 (OVCAR-5; OVCAR-5, 48 h): 5.98 µM; inhibition of growth at 10 µM (THP-1): 29%; Activity (MCF7 [2]): 7.15%; GI50 (SK-OV-3): 3.29 µM; GI50 (A549): 4.46 µM

Q: Which results are given for `COc1ccc(/C=C\c2cc(OC)c(OC)c(OC)c2)cc1OCC(=O)Nc1ccc2nc(C)sc2c1`?
A: GI50 (SR): 2.93 µM; GI50 (NCI/ADR-RES): 2.36 µM; GI50 (MDA-MB-435): 2.13 µM; GI50 (BT-549): 3.05 µM; inhibition of growth at 10 µM (IMR-32): 62%; GI50 (SK-MEL-28; SK-MEL-28, 48 h): 3.22 µM; GI50 (SK-MEL-5): 1.97 µM; GI50 (NCI-H322M): 6.74 µM; GI50 (SK-MEL-2): 3.15 µM; GI50 (HCT-15): 2.8 µM; GI50 (PC-3): 2.8 µM; inhibition of growth at 10 µM (COLO 205): 17%; GI50 (SF-268): 3.61 µM; GI50 (Malme-3M): 2.84 µM; GI50 (SF-539): 2.56 µM; GI50 (SW-620; SW-620, 48 h): 4.7 µM; GI50 (RXF 393): 5.06 µM; GI50 (OVCAR-3): 6.32 µM; GI50 (KM12): 3.79 µM; GI50 (786-0): 7.55 µM; GI50 (MCF7 [1]): 0.74 µM; GI50 (OVCAR-5; OVCAR-5, 48 h): 6.69 µM; inhibition of growth at 10 µM (THP-1): 59%; Activity (MCF7 [2]): 7.71%; GI50 (SK-OV-3): 5.27 µM; GI50 (A549): 2.1 µM
